We go through three molecules from ChEMBL document CHEMBL1125351, “Isobenzofurans as conformationally constrained miconazole analogues with improved antifungal potency” (1992).

In general, MIC refers to the least concentration at which growth counts as inhibited. As usually defined, the Inhibition is the relative decrease from the control value, in per cent.

The test system of assay [1] is Candida albicans. Put plainly: Minimum inhibitory concentration against Candida albicans at a pH of 5.7 using SDB medium. The format is functional. An outline of the steps:
(§1)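 Broth dilution in Sabouraud dextrose broth, pH 5.7. Compounds dissolved in DMSO or ethanol, serially diluted in medium, inoculated and incubated at 27 °C. Wells read visually at 48 h. MIC is the lowest concentration giving complete growth inhibition.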

A further assay deals with Epidermophyton floccosum. Put plainly: Minimum inhibitory concentration against Epidermophyton floccosum at a pH of 5.7 using SDB medium. The class given is functional. An outline of the steps: (§2)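 Dermatophyte isolates tested by serial broth dilution in SDB, pH 5.7. Compound stocks in DMSO or ethanol, incubated at 27 °C, and growth read visually at 72 h. MIC is the lowest concentration with no visible growth. The summary value is the geometric mean of the MICs across the organisms.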

Assay [2] concerns Candida tropicalis. As to the kind of experiment: Minimum inhibitory concentration against Candida tropicalis using eagles minimum essential medium (EMEM). The class given is functional. An outline of the steps: (§3)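 Candida MICs in Eagle's minimum essential medium, pH 7.0. Compounds in DMSO or ethanol were serially diluted in medium, inoculated and incubated at 37 °C under CO₂. […] The summary value is the geometric mean of the MICs across strains.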

The test system of the next assay is Candida. Put plainly: Compound is evaluated for geometric mean of MIC values of Candida species. The class given is functional. On the set-up: unit not given beside the values.
A further assay relates to Microsporum canis. As to the kind of experiment: Minimum inhibitory concentration against Microsporum canis at a pH of 5.7 using SDB medium. The class given is functional. An outline of the steps:
as §2

The subject of the next assay is Trichophyton benhamiae. As to the kind of experiment: Minimum inhibitory concentration against Trichophyton mentagrophytes at a pH of 5.7 using SDB medium. The class given is functional, Arthroderma benhamiae. An outline of the steps:
as §2

The next assay deals with Nannizzia gypsea. Put plainly: Minimum inhibitory concentration against Microsporum gypseum at a pH of 5.7 using SDB medium. The format is functional. An outline of the steps: as §2
The subject of assay [3] is Candida tropicalis. Put plainly: Minimum inhibitory concentration against Candida tropicalis at a pH of 5.7 using SDB medium. The class given is functional. An outline of the steps: as §1
The subject of a further assay is Trichophyton rubrum. Put plainly: Minimum inhibitory concentration against Trichophyton rubrum at a pH of 5.7 using SDB medium. The format is functional. An outline of the steps:
as §2

The test system of assay [4] is Candida albicans. Put plainly: Minimum inhibitory concentration against Candida stellatoidea at a pH of 5.7 using SDB medium. The format is functional. An outline of the steps:
as §1

For assay [5], the system named is Candida albicans. Put plainly: Minimum inhibitory concentration against Candida stellatoidea using eagles minimum essential medium (EMEM). The format is functional. An outline of the steps:
as §3

The test system of a further assay is Candida parapsilosis. As to the kind of experiment: Minimum inhibitory concentration against Candida parapsilosis at a pH of 5.7 using SDB medium. The format is functional. Particulars: Lodderomyces parapsilosis. An outline of the steps: as §1
For assay [6], the system named is Arthrodermataceae. Put plainly: (§4) Compound is evaluated for geometric mean of MIC values of dermatophytes. The format is functional. An outline of the steps:
as §2

Assay [7] is described as follows: Geometric mean for the above three species of Candida, tested in EMEM medium. The format is functional. An outline of the steps:
as §3

The test system of assay [8] is Candida albicans. As to the kind of experiment: Minimum inhibitory concentration against Candida albicans using eagles minimum essential medium (EMEM). The format is functional. An outline of the steps: as §3
Assay [9] relates to Cavia porcellus. As to the kind of experiment: In vivo inhibition of topical Trichophyton infection in Guinea Pig during drug administration. The format is functional. An outline of the steps:
(§5)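 Guinea pigs (5 per compound) infected with T. mentagrophytes D24 by swabbing a homogenate onto shaven, abraded skin. From day 4 post-infection, 0.25% (w/v) compound in EtOH–PEG 400–glycerol (10:45:45) was rubbed in topically twice daily for 10 days. Hair samples were cultured on SDA at 27 °C for up to 16 days. Read-outs were the % negative cultures and the day each animal became culture-negative.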

For assay [10], the system named is Arthrodermataceae. The description is as §4. The format is functional. On the set-up: unit not given beside the values. An outline of the steps:
as §2

In assay [11] the test system is Cricetinae gen. sp. Put plainly: Inhibition of Vaginal Candida (C-60 strain) infection in Hamsters, estimated as Percent Area under curve at 0.05 % concentration after 8 days of administration. The format is functional, Cricetulus griseus. An outline of the steps:
(§6)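 Hamster vaginal C. albicans infection (strains C43 or C60; 10 animals per compound). From day 5 post-infection, a cotton pellet holding 0.15 mL of 0.05% or 0.01% (w/w) compound in EtOH–PEG 400–glycerol (10:45:45) was inserted once daily for 4 or 8 days. Vaginal swabs were filtered and the filters cultured on SDA at 37 °C for 48 h. Read-out was the area under the % negative cultures versus time curve.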

Assay [12] is filed under the species Cavia porcellus. As to the kind of experiment: Lession score which is determined as number of animals minus days to become negative. The class given is functional. An outline of the steps: as §5
The test system of assay [13] is Cavia porcellus. As to the kind of experiment: In vivo inhibition of topical Trichophyton infection in Guinea Pig after drug administration. The class given is functional. An outline of the steps: as §5
In assay [14] the test system is Cricetinae gen. sp. Put plainly: Inhibition of Vaginal Candida (C-60 strain) infection in Hamsters, estimated as Percent Area under curve at 0.05 % concentration after 4 days of administration. The class given is functional, Cricetulus griseus. An outline of the steps: as §6
The test system of assay [15] is Cricetinae gen. sp. As to the kind of experiment: Inhibition of Vaginal Candida (C-60 strain) infection in Hamsters, estimated as Percent Area under curve at 0.01 % concentration after 4 days of administration. The format is functional, Cricetulus griseus. An outline of the steps: as §6
For assay [16], the system named is Cricetinae gen. sp. Put plainly: Inhibition of Vaginal Candida (C-43 strain) infection in Hamsters, estimated as Percent Area under curve at 0.05 % concentration after 8 days of administration. The format is functional, Cricetulus griseus. An outline of the steps: as §6
For assay [17], the system named is Cricetinae gen. sp. Put plainly: Inhibition of Vaginal Candida (C-60 strain) infection in Hamsters, estimated as Percent Area under curve at 0.25 % concentration after 8 days of administration. The class given is functional, Cricetulus griseus.
In assay [18] the test system is Cricetinae gen. sp. Put plainly: Inhibition of Vaginal Candida (C-43 strain) infection in Hamsters, estimated as Percent Area under curve at 0.25 % concentration after 8 days of administration. The format is functional, Cricetulus griseus.
For assay [19], the system named is Cricetinae gen. sp. Put plainly: Inhibition of Vaginal Candida (C-60 strain) infection in Hamsters, estimated as Percent Area under curve at 0.25 % concentration after 4 days of administration. The class given is functional, Cricetulus griseus.

Values after ≈ are worked out from the molar mass of the structure shown. Values joined by “and” are separate entries in the source; they are usually repeats but may differ in a detail not shown here. Identical values can stand only once.

Turning to `c1ccc(C2(Cn3ccnc3)SCc3ccccc32)cc1` (stereo not drawn), the MIC in the assay with Candida albicans [1] is 64 µg/mL (≈ 219 µM); against Epidermophyton floccosum, 0.063 µg/mL (≈ 0.215 µM); with Candida tropicalis [2], 0.125 µg/mL (≈ 0.427 µM); in the assay with Microsporum canis, 4 µg/mL (≈ 13.7 µM); against Trichophyton benhamiae, 2 µg/mL (≈ 6.84 µM); in the assay on Nannizzia gypsea it was 16 µg/mL (≈ 54.7 µM). Also, the MIC amounted to 64 µg/mL (≈ 219 µM) against Candida tropicalis [3]; 2 µg/mL (≈ 6.84 µM) with Trichophyton rubrum; 64 µg/mL (≈ 219 µM) in the assay on Candida albicans [4]; 0.25 µg/mL (≈ 0.855 µM) against Candida albicans [5]; 16 µg/mL (≈ 54.7 µM) against Candida parapsilosis; 0.25 µg/mL (≈ 0.855 µM) in the assay on Candida albicans [8]. The results for the Geometric mean (in the assay on Candida; with Arthrodermataceae [6]; in [7]) were 53, 1.7 and 0.19, respectively.

Turning to `Clc1ccc(C2(Cn3ccnc3)OCc3ccccc32)cc1` (stereo not drawn), the MIC against Candida albicans [1] was 16 µg/mL (≈ 51.5 µM); in the assay with Epidermophyton floccosum, less than 0.031 µg/mL; with Candida tropicalis [2], 0.125 µg/mL (≈ 0.402 µM); against Microsporum canis, 2 µg/mL (≈ 6.44 µM); against Trichophyton benhamiae, 2 µg/mL (≈ 6.44 µM); in the assay with Nannizzia gypsea it was 4 µg/mL (≈ 12.9 µM). The MIC was 16 µg/mL (≈ 51.5 µM) with Candida tropicalis [3]; 2 µg/mL (≈ 6.44 µM) against Trichophyton rubrum; 32 µg/mL (≈ 103 µM) in the assay on Candida albicans [4]; less than 0.031 µg/mL against Candida albicans [5]; 0.25 µg/mL (≈ 0.804 µM) against Candida parapsilosis; less than 0.031 µg/mL against Candida albicans [8]. In addition, the Culture negative in the assay on Cavia porcellus [9] is listed as 90%; in the assay with Cavia porcellus [13], 87%. The Geometric mean with Arthrodermataceae [10] was less than 0.86; with Candida, 7.2; in assay [7], less than 0.03. Also, the Inhibition in the assay with Cricetinae gen. sp. [11] is recorded as 88%; in the assay on Cricetinae gen. sp. [14] it was 88%; in the assay on Cricetinae gen. sp. [15], 30%; in the assay with Cricetinae gen. sp. [16] it was 89%. The Lesion score in the assay filed under Cavia porcellus [12] was 3 and >2.

As to `Clc1ccc(COC(Cn2ccnc2)c2ccc(Cl)cc2Cl)c(Cl)c1` (stereo not drawn) [MICONAZOLE], the minimum inhibitory concentration (MIC) with Candida albicans [1] is 8 µg/mL (≈ 19.2 µM); in the assay with Epidermophyton floccosum, less than 0.031 µg/mL; with Candida tropicalis [2], 0.125 µg/mL (≈ 0.3 µM); against Microsporum canis, less than 0.031 µg/mL; with Trichophyton benhamiae it was less than 0.031 µg/mL; against Nannizzia gypsea, 1 µg/mL (≈ 2.4 µM). Further, the MIC was 4 µg/mL (≈ 9.61 µM) with Candida tropicalis [3]; less than 0.031 µg/mL in the assay on Trichophyton rubrum; 8 µg/mL (≈ 19.2 µM) in the assay on Candida albicans [4]; 0.125 µg/mL (≈ 0.3 µM) against Candida albicans [5]; less than 0.031 µg/mL in the assay on Candida parapsilosis; 0.25 µg/mL (≈ 0.601 µM) in the assay on Candida albicans [8]. For the same molecule, the Inhibition is recorded as 63% in the assay with Cricetinae gen. sp. [17], 69% in the assay with Cricetinae gen. sp. [18], 63% with Cricetinae gen. sp. [19] and 33% with Cricetinae gen. sp. [15]. Also, the Culture negative in the assay on Cavia porcellus [9] is 20%; in the assay with Cavia porcellus [13], 60%. In addition, the Geometric mean in the assay with Arthrodermataceae [10] is less than 0.03; with Candida, less than 1.8; in assay [7], 0.18.
